The nature of data set [1]: folding enthalpy; higher = less favourable; fluorescence melt of hairpins on a sequencing array, two-state fit. The note with it: sodium 0.088 M. In outline:
(§1)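 Folding enthalpy and melting temperature were estimated with bootstrapped two-state fits and combined across four replicates by inverse-variance weighting, with fitted temperatures raised by 9.35 °C to match UV melts. The data were Cy3 fluorescence of library hairpins, with annealed Cy3 and quencher oligos, on a sequenced MiSeq flow cell in 50 mM Na-HEPES pH 8.0, 25 mM NaCl, imaged in 2.5 °C steps up to 60 °C and normalised to pre-quench Cy3 and control constructs.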

Data set [2] is described as follows: melting temperature; fluorescence melt of hairpins on a sequencing array, two-state fit, raised by 9.35 °C to match UV melts. The note with it: sodium 0.088 M. The essentials: as §1

Consider GGACGGCGAAAGCCCTCC (((.(((....))).))), for which, in data set [1], the folding enthalpy was -20.5 kcal/mol. For the same sequence, the Tm in data set [2] stood at 41.4 °C.

With GGACGGGCGAAAGCCTCC (((..(((....)))))), in data set [1], the folding enthalpy was -10.5 kcal/mol. For the same sequence, the Tm in data set [2] amounted to 33.7 °C.

As for GGACGGGGAAACCCGCCC ((.((((....)))).)), in data set [1], the folding enthalpy was -34.1 kcal/mol. For the same sequence, the Tm in data set [2] was determined as 58.7 °C.

As to GGACGGGGAAACTCGTCC (((((.(....).))))), the folding enthalpy in data set [1] was -41 kcal/mol. In data set [2], the Tm amounted to 58 °C.

As to GGACGTCCGAAAGGATCC (((..(((....)))))), the folding enthalpy in data set [1] is -14.9 kcal/mol. In data set [2], the Tm is 25.8 °C.

In the case of GGACGTGGAAACACATCC (((.(((....))).))), the folding enthalpy in data set [1] was -25.9 kcal/mol. Moreover, the Tm in data set [2] came to 41.1 °C.

Take GGACGTGGAAACATGTCC ((((.((....)).)))): the folding enthalpy in data set [1] is -38.5 kcal/mol. Besides, the Tm in data set [2] is 53.7 °C.

As to GGACTAGAAATAGTCC ((((((....)))))), the folding enthalpy in data set [1] is -33 kcal/mol. Besides, the Tm in data set [2] came to 52.9 °C.

As to GGACTCCGAAAGGACTCC (((.(((....))).))), the folding enthalpy in data set [1] is -21.1 kcal/mol. Further, the Tm in data set [2] is 39.2 °C.

Turning to GGACTCGAAAGAGGTCC ((((((....))).))), the folding enthalpy in data set [1] is -35.2 kcal/mol. For the same sequence, the Tm in data set [2] was determined as 52.4 °C.

On to GGACTCGAAAGAGTTCC ((((((....))).))), for which the folding enthalpy in data set [1] is -21.2 kcal/mol. In addition, in data set [2], the Tm was 50.3 °C.

GGACTGCGAAAGCAATCC (((.(((....))).))): the folding enthalpy in data set [1] was -12.7 kcal/mol. In addition, the Tm in data set [2] was 47.8 °C.

GGACTTGGAAACAAGTTC (.(((((....))))).): the folding enthalpy in data set [1] was -29.8 kcal/mol. Besides, the Tm in data set [2] came to 47.5 °C.

For the sequence GGAGACGAAAGTCAGTCC ((((((....)))..))), in data set [1], the folding enthalpy was -13.6 kcal/mol. Also, the Tm in data set [2] stood at 31.6 °C.

With GGAGACGAAAGTCCTCC ((((((....))).))), in data set [1], the folding enthalpy is -25 kcal/mol. Moreover, in data set [2], the Tm was found to be 48.7 °C.

Turning to GGAGACGAAAGTCGTCC ((((((....))).))), the folding enthalpy in data set [1] was -14.3 kcal/mol. Also, in data set [2], the Tm is 49.5 °C.

With GGAGACGAAAGTCTATCC ((((((....)))..))), the folding enthalpy in data set [1] is -12.5 kcal/mol. Moreover, the Tm in data set [2] was found to be 32.8 °C.

As for GGAGACGAAAGTCTCTCC ((((((....)))..))), the folding enthalpy in data set [1] is -9.83 kcal/mol. Moreover, the Tm in data set [2] worked out at 54.5 °C.

GGAGACGAAAGTCTTTCC ((((((....)))..))): the folding enthalpy in data set [1] is -10.9 kcal/mol. In data set [2], the Tm worked out at 32.6 °C.

On to GGAGACGGAAACATCTCC (((((.(....).))))), for which, in data set [1], the folding enthalpy was -31.8 kcal/mol. Besides, in data set [2], the Tm came out at 39.5 °C.

Take GGAGACGGAAACGTCCCC ((.((((....)))).)): the folding enthalpy in data set [1] is -20.1 kcal/mol. Moreover, in data set [2], the Tm is 49.2 °C.

GGAGACGGAAACGTTTCC (((.(((....))).))): the folding enthalpy in data set [1] is -30.3 kcal/mol. For the same sequence, in data set [2], the Tm is 49.5 °C.

As to GGAGAGGGAAACCTCCCC ((.((((....)))).)), the folding enthalpy in data set [1] was -16.2 kcal/mol. In addition, the Tm in data set [2] amounted to 39.9 °C.

As for GGAGAGGGAAACCTCTCC (((((((....))))))), the folding enthalpy in data set [1] was -46.6 kcal/mol. The Tm in data set [2] was found to be 63.3 °C.

On to GGAGATGGAAACATCTTC (.(((((....))))).), for which, in data set [1], the folding enthalpy is -26.2 kcal/mol. Further, the Tm in data set [2] is 44.6 °C.

Take GGAGCACGAAAGTGTTCC (((.(((....))).))): the folding enthalpy in data set [1] is -39.8 kcal/mol. Further, the Tm in data set [2] is 58.8 °C.

In the case of GGAGCCCCGAAAGGGTCC (((..(((....)))))), the folding enthalpy in data set [1] is -20.4 kcal/mol. The Tm in data set [2] was 47.4 °C.

GGAGCCGGAAACGGCCCC ((.((((....)))).)): the folding enthalpy in data set [1] is -15.5 kcal/mol. The Tm in data set [2] is 58.5 °C.

Consider GGAGCGGGAAACCACTCC ((((.((....)).)))), for which, in data set [1], the folding enthalpy is -34.7 kcal/mol. Further, the Tm in data set [2] stood at 49.2 °C.

In the case of GGAGCTACGAAAGTATCC (((..(((....)))))), the folding enthalpy in data set [1] was -5.61 kcal/mol. The Tm in data set [2] was determined as 19.7 °C.

The record behind these values is the array DNA melting data of Ke et al. (doi:10.1101/2024.01.08.574731).
